Screening results as filed in PubChem.
TRPC6 act: mouse TRPC6 channel activators, primary screen, cell-based, HEK293, membrane potential dye. B-score at 10 µM. 0.13% of 310,000 active. HEK293-TRPC6 membrane potential dye fluorescence; stronger effect = higher value. Short transient receptor potential channel 6 (Mus musculus), Q61143;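 active = B-score of the integrated fluorescence ratio above library mean plus 3 SD, and starting fluorescence ratio within library mean plus 5 SD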;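 also: higher score means more depolarization so channel activation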
TRPC6 inhibitor: mouse TRPC6 channel inhibitors, primary screen, cell-based, HEK293, membrane potential dye; Short transient receptor potential channel 6 (Mus musculus), Q61143; ACh-evoked depolarization; stronger effect = lower value; B-score at 10 µM; 1.1% of 310,000 active; AID 2553, 2010;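 active = B-score under library mean minus 3 SD, initial fluorescence not abnormally high, positive integrated signal ratio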;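 also: B-score derived from integrated fluorescence ratio over the kinetic read; more negative B-score means stronger inhibition of depolarization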
TRPC4 PAM: positive allosteric modulators of TRPC4, primary screen, cell-based, mouse TRPC4beta, HEK293 mu-opioid, Fluo-4 calcium | Short transient receptor potential channel 4 (Mus musculus), Q9QUQ5 | DAMGO EC20, Fluo-4 Ca2+ flux; stronger effect = higher value | B-score at 10 µM | 0.42% of 310,000 active | AID 2227, 2009;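 active = B-score of calcium response area above 5 SD of library B-scores, with initial fluorescence ratio within 5 SD of library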
Target sequence (Q9QUQ5 whole entry, looked up): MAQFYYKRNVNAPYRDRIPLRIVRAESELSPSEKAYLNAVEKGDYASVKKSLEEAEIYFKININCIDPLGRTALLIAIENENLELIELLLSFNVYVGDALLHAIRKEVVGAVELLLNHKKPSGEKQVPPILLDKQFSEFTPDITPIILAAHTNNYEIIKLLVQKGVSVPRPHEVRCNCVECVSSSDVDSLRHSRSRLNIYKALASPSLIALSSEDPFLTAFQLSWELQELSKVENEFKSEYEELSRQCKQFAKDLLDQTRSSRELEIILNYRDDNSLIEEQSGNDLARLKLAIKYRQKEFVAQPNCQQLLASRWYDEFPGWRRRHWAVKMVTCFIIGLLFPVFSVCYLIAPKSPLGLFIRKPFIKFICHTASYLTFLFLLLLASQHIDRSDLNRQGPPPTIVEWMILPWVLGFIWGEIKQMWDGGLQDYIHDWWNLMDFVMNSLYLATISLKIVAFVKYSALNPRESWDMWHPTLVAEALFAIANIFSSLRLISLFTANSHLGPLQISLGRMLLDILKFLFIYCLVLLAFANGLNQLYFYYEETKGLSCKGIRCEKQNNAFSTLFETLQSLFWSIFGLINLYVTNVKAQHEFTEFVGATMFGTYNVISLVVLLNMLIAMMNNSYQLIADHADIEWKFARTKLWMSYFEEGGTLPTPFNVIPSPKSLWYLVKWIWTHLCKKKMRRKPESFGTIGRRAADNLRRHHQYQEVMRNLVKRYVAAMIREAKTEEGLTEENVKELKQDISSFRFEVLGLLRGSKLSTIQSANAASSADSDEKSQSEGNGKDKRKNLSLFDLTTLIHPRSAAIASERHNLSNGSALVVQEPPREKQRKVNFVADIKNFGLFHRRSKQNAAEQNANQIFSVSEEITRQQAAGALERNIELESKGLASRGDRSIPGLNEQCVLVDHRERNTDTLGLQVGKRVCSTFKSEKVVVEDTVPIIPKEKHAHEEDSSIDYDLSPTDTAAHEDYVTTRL
TRPC4 block: inhibitors of mouse TRPC4 channel, primary screen, Fluo4 calcium, HEK293 TRPC4beta/mu-opioid cells; DAMGO-evoked Fluo4 calcium flux; stronger effect = lower value; B-score at 10 µM; 0.39% of 300,000 active; AID 2247, 2010;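 active = B-score over 3 SD under the library average, no early fluorescence shift, positive overall ratio signal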
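Assay system: TRPC4beta/mu-opioid receptor HEK293 cell line; compound dosing: single concentration per test compound; detection: Fluo4 Ca2+ flux fluorescence; evaluation: per-well B score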
TRPC4 agonist: activators of mouse TRPC4 channel, primary screen, Fluo4 calcium, HEK293 TRPC4beta/mu-opioid cells; Fluo4 calcium fluorescence; stronger effect = higher value; AID 2237, 2010; B-score at 10 µM; 0.49% of 310,000 active; Short transient receptor potential channel 4 (Mus musculus), Q9QUQ5;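 active = B-score above 5 SD of library B-scores, and initial fluorescence ratio not above library mean plus 5 SD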;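 also: positive B-score marks a calcium rise read as TRPC4 activation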
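Material: TRPC4beta and mu-opioid receptor HEK293 stable cells | Incubation: 45 min room-temperature Fluo4 loading, 110 s read | Detection: Kinetic Fluo4 calcium fluorescence | Measure: Integrated baseline-normalised fluorescence ratio, converted to per-well B score | Benchmarks: Low control buffer alone, high control maximal DAMGO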
Large screens that a line does not name were inactive. Sampled rows, rich in hits. Any-hit rate of the full collection: about 2.3%.

Cc1ccccc1Nc1cc(C)c2c(O)cccc2n1	TRPC4 agonist 72
O=[N+]([O-])c1ccc(N2CCCC2)nc1N1CCCC1	TRPC4 agonist 144
O=C(NCCCO)C(=O)NCC(c1ccc2c(c1)OCO2)N1CCN(c2ccc(F)cc2)CC1 (stereo unspecified)	none
Cc1cc(NC(=O)CSCC(=O)Nc2ccc(Cl)c(C(F)(F)F)c2)no1	TRPC4 block -5
CC(COc1ccccc1)N1CCC(CO)(CCc2ccccc2)CC1 (stereo unspecified)	TRPC4 agonist 51
O=C(NCc1ccccn1)C(F)(F)C(F)(F)C(=O)NCc1ccccn1	none
CCOC(=O)C1(Cc2cccc(OC)c2)CCN(CC2CC=CCC2)CC1 (stereo unspecified)	TRPC4 block -5
CC(C)Cc1ccc(CN2CCCC(NC(=O)CCN3CCCCC3=O)C2)cc1 (stereo unspecified)	none
Cc1sc2ncnc(Oc3ccc(-n4ccnc4)cc3)c2c1C	none
CCCSc1nnc(NC(=O)c2sc3nc(-c4cccs4)ccc3c2N)s1	none
Brc1ccc(OCc2nnnn2-c2ccccc2)cc1	none
COC(=O)c1ccccc1N=Nc1c(N)[nH][nH]c1=O	TRPC4 PAM 82, TRPC4 agonist 47
CCn1c(NCc2ccccn2)nc2ccccc21	TRPC4 agonist 71
COc1ccc(C(=O)Nc2nc(-c3cccs3)cs2)cc1	TRPC4 block -7
O=C(Cc1ccccc1[N+](=O)[O-])NCCCc1ccccc1	none
COc1ccccc1C(=O)NNC(=S)NC(=O)c1cccs1	TRPC4 agonist 137
Cn1cccc1-c1nc2ccccc2n1Cc1ccccc1	TRPC4 block -5
CCOCCN1CCN(c2c(C)c(C)nc3cc(-c4cc(OC)cc(OC)c4)nn23)CC1	none
CCCC(=O)NC(=S)Nc1ccc(S(=O)(=O)Nc2ccc(OCC)cc2)cc1	none
O=c1ccc(-c2ccc(S(=O)(=O)NCC3CCN(Cc4cccc(F)c4)CC3)s2)n[nH]1	TRPC4 PAM 10
Brc1ccccc1CN1CCN(Cc2c[nH]c3ccccc23)CC1	TRPC4 block -6
O=C(COCC(=O)Nc1cccc(C(F)(F)F)c1)Nc1cccc(C(F)(F)F)c1	none
CN(Cc1cccc(F)c1)CC(O)COCc1ccccc1Cl (stereo unspecified)	TRPC4 block -6
CCc1ccc(/C=C2\SC(=S)N(CCCC(=O)Nc3ccccn3)C2=O)cc1	none
CCOC(=O)c1c(NC(=O)/C=C/C(=O)O)sc(C)c1-c1ccc(C)c(C)c1	none
COc1ccc(C(=O)NNC(=S)Nc2ccccc2)cc1	none
N#CCCn1cc(C(=O)Nc2ccccn2)c(-c2ccccc2)n1	none
COc1ccc(C)cc1N(C(=O)CNC(=O)c1ccco1)C(C(=O)NCC1CCCO1)c1ccccc1 (stereo unspecified)	none
COC(=O)c1sccc1NC(=O)CSc1ccccc1NC(=O)CNC(C)C	TRPC4 block -6
Cc1ccc2nc(N(CCN(C)C)C(=O)c3cc(Cl)sc3Cl)sc2c1	none
Cc1cc(C)nc(N2CCCC(C(=O)Nc3ccc(F)cc3)C2)n1 (stereo unspecified)	none
CCOC(=O)C1CCN(C(c2ccccn2)c2c(C)[nH]c3ccccc23)CC1 (stereo unspecified)	TRPC6 inhibitor -5.83
COc1ccc(C(=O)NNC(=S)NC(=O)c2cccnc2)cc1	none
CCOC(=O)C1CCCN(C(=O)CCn2nnnc2CN2CCOCC2)C1 (stereo unspecified)	TRPC4 PAM 10
N=c1c2c(-c3ccccc3)c(-c3ccccc3)n(Cc3ccccc3)c2ncn1CCCn1ccnc1	TRPC6 inhibitor -6.57
CCOC(=O)CCSc1nnc(-c2cccnc2)n1-c1ccccc1OC	TRPC4 block -8
CCc1nc(SCC(=O)N2CCCc3ccccc32)c2oc3ccccc3c2n1	TRPC4 block -5
CC(=O)c1ccc(OCC(O)CN2CCN(Cc3ccccc3)CC2)cc1 (stereo unspecified)	none
COc1cccc(Cn2c(Oc3ccccc3)nc3c2c(=O)n(C)c(=O)n3C)c1	TRPC4 block -6
CSc1nc(N)nc(N(C)C)n1	none
Cc1cc(N2CCN(c3cccc(C(F)(F)F)c3)CC2)n2ncnc2n1	none
Cc1ccc(C)c(-n2cc(CN3CCCN(C=O)CC3)c(-c3ccccc3)n2)c1	TRPC4 agonist 72
c1ccc2c(CC3=NCCN3)cccc2c1	none
CCn1c(SCC(=O)NCC(=O)Nc2ccc(F)cc2)nnc1-c1ccncc1	none
COc1cc(SC)ccc1C(=O)NC1CCCc2ccccc21 (stereo unspecified)	none
COc1ccccc1CCC(=O)OCC(=O)NC1CCCCC1	none
O=S(=O)(c1ccc(Oc2ccc(Br)cc2)cc1)N1CCOCC1	TRPC4 PAM 17
COc1ccc(-c2c(C)[nH]n3c(=O)c(Cc4ccccc4)c(C)nc23)cc1	TRPC4 block -6
O=C(Nc1ccccc1)c1cccc(Cn2cc(C(F)(F)F)ccc2=O)c1	none
CCCC/C(O)=C1\C(=O)CC(C)(C)CC1=Nc1ccc(OC)cc1	TRPC4 PAM 12
COc1ccc(-c2cc(=O)oc3c(C)c(OCC(=O)NCCCn4ccnc4)ccc23)cc1	none
O=C(CC1C(=O)NCCN1CC1CCCCC1)NCc1ccc(F)cc1 (stereo unspecified)	none
CC(C)c1c(O)nc(SCCN(C)C)[nH]c1=O	TRPC4 PAM 35
COc1ccc(C(=O)NC(=S)NNC(=O)c2cccc(C)c2)cc1	TRPC4 agonist 214
CCCn1c(SCC(=O)NC(=O)Nc2ccc(C)cc2C)n[nH]c1=O	TRPC4 PAM 12
Cc1nnc(SCc2nc3ccccc3s2)n1-c1ccccc1	none
CNC(=S)NNC(=O)c1cccn(Cc2cccc(C(F)(F)F)c2)c1=O	TRPC4 PAM 25
CCn1c2ccccc2c2cnc(N=CN(C)C)c(C#N)c21	none
N=c1ccn(Cc2ccc(Cl)c(Cl)c2)cc1	TRPC4 agonist 61
NC(=O)c1ccc(N2CCN(c3ncc(C(F)(F)F)cc3Cl)CC2)cc1	TRPC4 PAM 17
CN1CCN(C2=C(NS(=O)(=O)c3cccs3)C(=O)c3ccccc3C2=O)CC1	none
CCN(CC)CC#CCC(O)(c1ccccc1)c1ccccc1	none
CN(C)CCNC(=O)c1cc2sc3ccccc3c2s1	TRPC4 PAM 10
O=C(COc1ccccc1)NNC(=S)NC(=O)c1ccc(Cl)cc1Cl	TRPC4 agonist 69
CCOc1cc(N2CCOCC2)c(OCC)cc1NC(=O)c1ccc(OC(C)C)cc1	none
C/C(=N\NC(=O)c1cc2ccccc2cc1O)c1ccccn1	TRPC4 agonist 53
